According to ChEMBL document CHEMBL1135482 (J Med Chem, 2002):

What was measured:
[1] = molecular target: T1, Melatonin receptor type 1B (Homo sapiens, UniProt P49286); experiment: Intrinsic activity at human Melatonin receptor type 1B evaluated on [35S]GTP-gamma-S, binding in Chinese hamster ovarian (CHO) cells; type: functional, cell-based
T1 sequence (P49286 whole entry): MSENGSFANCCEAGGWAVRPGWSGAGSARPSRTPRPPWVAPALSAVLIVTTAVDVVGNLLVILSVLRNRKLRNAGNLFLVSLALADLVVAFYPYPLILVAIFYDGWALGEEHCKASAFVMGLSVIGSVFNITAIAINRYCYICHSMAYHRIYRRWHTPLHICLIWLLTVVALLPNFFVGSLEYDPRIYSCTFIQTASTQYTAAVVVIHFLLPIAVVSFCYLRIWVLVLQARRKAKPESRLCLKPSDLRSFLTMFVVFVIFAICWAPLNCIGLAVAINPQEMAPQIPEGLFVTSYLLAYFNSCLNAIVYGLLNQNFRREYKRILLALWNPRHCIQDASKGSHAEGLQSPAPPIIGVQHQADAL

[2] = molecular target: T2, Melatonin receptor type 1A (Homo sapiens, UniProt P48039); experiment: Intrinsic activity evaluated on [35S]GTP -gamma-S binding in Chinese hamster ovarian (CHO) cells, stably expressing human Melatonin receptor type 1A; type: functional, cell-based
T2 sequence (P48039 whole entry): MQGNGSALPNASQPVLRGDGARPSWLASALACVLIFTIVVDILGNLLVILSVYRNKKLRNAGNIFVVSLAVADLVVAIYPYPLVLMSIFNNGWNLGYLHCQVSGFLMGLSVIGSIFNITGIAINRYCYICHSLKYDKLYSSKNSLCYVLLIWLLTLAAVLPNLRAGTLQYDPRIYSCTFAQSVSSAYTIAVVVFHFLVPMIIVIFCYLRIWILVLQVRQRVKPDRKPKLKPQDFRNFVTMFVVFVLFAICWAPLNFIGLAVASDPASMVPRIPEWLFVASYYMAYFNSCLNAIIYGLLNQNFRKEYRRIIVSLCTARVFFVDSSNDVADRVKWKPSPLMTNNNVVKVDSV

[3] = molecular target: T2, Melatonin receptor type 1A; experiment: Binding affinity on human melatonin receptor type 1A stably transfected in human embryonic kidney (HEK 293) using 2-[125I]iodomelatonin as radioligand.; type: cell-based, HEK293
[4] = molecular target: T1, Melatonin receptor type 1B; experiment: Binding affinity on human melatonin receptor type 1B stably transfected in human embryonic kidney (HEK 293) cells using 2-[125I]iodomelatonin as radioligand.; type: cell-based, HEK293
[5] = molecular target: T3, Melatonin receptor type 1B (Homo sapiens) (UniProt P49286); experiment: Antagonist potency determined against 3 nM melatonin for Melatonin receptor type 1B; type: functional
T3 sequence (whole entry): T1 sequence (P49286 whole entry)
Procedure, shortened: (§1)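 Antagonist mode of [³⁵S]GTPγS binding on membranes (20 µg/mL) of CHO cells stably expressing human MT₁ or MT₂. […] Incubation 1 h at room temperature, GF/B filtration. Nonspecific binding with 10 µM GTPγS.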

[6] = molecular target: T2, Melatonin receptor type 1A; experiment: Antagonist potency determined against 30 nM melatonin for Melatonin receptor type 1A; type: functional; procedure, shortened: as §1
[7] = molecular target: T2, Melatonin receptor type 1A; experiment: Intrinsic activity of Melatonin receptor type 1A evaluated on [35S]GTP-gamma-S, binding in Chinese hamster ovarian (CHO) cells; type: functional, cell-based

COc1ccc2oc(-c3ccccc3)c(CCNC(C)=O)c2c1 was tested, and the EC50 [1] was 0.096 nM, the EC50 [2] was 0.17 nM and the Ki [3] was 0.01 nM. The Ki [4] was 0.02 nM.

Compound CCCCCOc1ccc2oc(Cc3ccccc3)c(CCNC(C)=O)c2c1 has a Ki [3] of 42.7 nM and a Ki [4] of 9.64 nM.

COc1cccc(Cc2oc3ccc(OC)cc3c2CCNC(C)=O)c1 gave an EC50 [1] of 0.72 nM, a Kb [5] of 1.65 nM and an EC50 [2] of 37 nM. The Kb [6] was 26 nM, the Ki [3] was 40.6 nM and the Ki [4] was 0.32 nM.

For COc1ccc2oc(Cc3ccccc3)c(CCNC(=O)c3ccco3)c2c1, the Ki [3] was 698 nM and the Ki [4] was 36.7 nM.

Work on C=CCC(=O)NCCc1c(Cc2cccc(OC)c2)oc2ccc(OC)cc12 yielded an EC50 [1] of 0.39 nM, a Kb [5] of 0.24 nM and an EC50 [2] of 138 nM. The Kb [6] was 57 nM.

With COc1ccc(Cc2oc3ccc(OC)cc3c2CCNC(C)=O)cc1 the EC50 [1] was > 10000 nM, the Kb [5] was 0.42 nM and the EC50 [2] was > 10000 nM. The Kb [6] was 35 nM, the Ki [3] was 24 nM and the Ki [4] was 0.5 nM.

C=CCC(=O)NCCc1c(Cc2ccccc2)oc2ccc(OC)cc12 was tested, and the EC50 [1] was 0.17 nM, the Kb [5] was 0.16 nM and the EC50 [2] was 25 nM. The Ki [3] was 3.51 nM and the Ki [4] was 0.06 nM.

With CCCCCCOc1ccc2oc(Cc3ccccc3)c(CCNC(C)=O)c2c1 the Ki [3] was 8.2 nM and the Ki [4] was 3.21 nM.

COc1ccc2oc(Cc3ccccc3OC)c(CCNC(C)=O)c2c1 was tested, and the EC50 [1] was 0.41 nM, the Kb [5] was 0.88 nM and the EC50 [2] was > 10000 nM. It also gave a Kb [6] of 26 nM, a Ki [3] of 14.3 nM and a Ki [4] of 0.34 nM.

In the case of CCc1ccc2oc(Cc3cccc(OC)c3)c(CCNC(C)=O)c2c1, the EC50 [1] is reported as 19 nM, the Kb [5] is reported as 18 nM and the EC50 [2] is reported as > 10000 nM. For the same compound, the Kb [6] was 266 nM, the Ki [3] was 288 nM and the Ki [4] was 17 nM.

CNC(=O)NCCc1c(Cc2ccccc2)oc2ccc(OC)cc12 showed a Ki [3] of 5.37 nM and a Ki [4] of 0.35 nM.

COc1cccc(Cc2oc3ccccc3c2CCNC(C)=O)c1 gave a Ki [3] of 229 nM and a Ki [4] of 18.6 nM.

Work on C=CC(=O)NCCc1c(Cc2ccccc2)oc2ccc(OC)cc12 yielded a Ki [3] of 53.7 nM and a Ki [4] of 0.69 nM.

CCc1ccc2oc(Cc3ccccc3)c(CCNC(C)=O)c2c1 showed a Ki [3] of 64.4 nM and a Ki [4] of 8.25 nM.

For COc1ccc2oc(Cc3cccc(C(F)(F)F)c3)c(CCNC(C)=O)c2c1, the EC50 [1] was 1.26 nM, the Kb [5] was 2.4 nM and the EC50 [7] was > 10000 nM. The Kb [6] was 89 nM, the Ki [3] was 80 nM and the Ki [4] was 1.17 nM.

With CNC(=O)NCCc1c(-c2ccccc2)oc2ccc(OC)cc12 the Ki [3] was 0.04 nM and the Ki [4] was 0.04 nM.

For COc1ccc2oc(Cc3cccnc3)c(CCNC(C)=O)c2c1, the Ki [3] was 29 nM and the Ki [4] was 3.53 nM.

Compound COc1ccc2oc(Cc3cccc(F)c3)c(CCNC(C)=O)c2c1 has a Ki [3] of 0.75 nM and a Ki [4] of 0.23 nM.

Compound COc1ccc2oc(Cc3cc(C(F)(F)F)cc(C(F)(F)F)c3)c(CCNC(C)=O)c2c1 has a Ki [3] of 476 nM and a Ki [4] of 340 nM.

In the case of C/C=C/C(=O)NCCc1c(-c2ccccc2)oc2ccc(OC)cc12, the Ki [3] is reported as 1.01 nM and the Ki [4] is reported as 0.21 nM.

For COc1ccc2oc(CCCc3ccccc3)c(CCNC(C)=O)c2c1, the Ki [3] was 31.5 nM and the Ki [4] was 1.52 nM.

For COc1ccc2oc(Cc3ccccc3)c(CCNC(C)=O)c2c1, the EC50 [1] was > 10000 nM, the Kb [5] was 0.21 nM and the EC50 [2] was 21 nM. For the same compound, the Ki [4] was 0.05 nM.

For COc1ccc2oc(-c3ccccc3)c(CCNC(=O)c3ccco3)c2c1, the Ki [3] was 12.9 nM and the Ki [4] was 1.7 nM.

With COc1ccc2oc(CC3CCCCC3)c(CCNC(C)=O)c2c1 the EC50 [1] was 10 nM, the Kb [5] was 7 nM and the EC50 [2] was 481 nM. It also gave a Kb [6] of 242 nM, a Ki [3] of 66.4 nM and a Ki [4] of 2.49 nM.

CC(=O)NCCc1c(Cc2ccccc2)oc2ccc(O)cc12 was tested, and the Ki [3] was 569 nM and the Ki [4] was 79.9 nM.

COc1ccc2oc(Cc3ccccc3)c(CCNC(=O)CI)c2c1 gave a Ki [3] of 8.67 nM and a Ki [4] of 0.41 nM.

Compound C=CC(=O)NCCc1c(-c2ccccc2)oc2ccc(OC)cc12 has a Ki [3] of 0.02 nM and a Ki [4] of 0.01 nM.

With C=CC(=O)NCCc1c(Cc2cccc(OC)c2)oc2ccc(OC)cc12 the Ki [3] was 55 nM and the Ki [4] was 2.76 nM.

With COc1ccc2oc(Cc3c(Cl)cccc3Cl)c(CCNC(C)=O)c2c1 the Ki [3] was 84.5 nM and the Ki [4] was 12.8 nM.

In the case of CC(=O)NCCc1c(Cc2ccccc2)oc2ccccc12, the EC50 [1] is reported as > 10000 nM, the Kb [5] is reported as 12 nM and the EC50 [2] is reported as > 10000 nM. For the same compound, the Kb [6] was 27 nM, the Ki [3] was 155 nM and the Ki [4] was 10.6 nM.

In the case of C=CCC(=O)NCCc1c(-c2ccccc2)oc2ccc(OC)cc12, the Ki [3] is reported as 0.01 nM and the Ki [4] is reported as 0.02 nM.

For COc1ccc2oc(Cc3cccc(Cl)c3)c(CCNC(C)=O)c2c1, the Ki [3] was 7.19 nM and the Ki [4] was 0.22 nM.

For CCCC(=O)NCCc1c(Cc2ccccc2)oc2ccc(OC)cc12, the Ki [3] was 3.29 nM and the Ki [4] was 0.2 nM.
